5HT1E ag – activates the human 5-HT1E serotonin receptor; AID 574; hit rate 0.69% among 65,000; CHO 5-HT1E Ga15 NFAT-bla reporter, FRET; 0% DMSO wells, 100% control agonist wells; activation, % at 6 µM; P28566;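 active = activation above a set limit, the screen-wide mean activation plus 3 SD, cut at about 8.5% in these data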;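 also: 100% = positive control agonist at 1 µM giving full maximal response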
5HT1a ag – 5-HT1a (human) receptor agonism | hit rate 0.56% among 65,000 | CHO 5-HT1a Ga15 NFAT-bla reporter, FRET ratio; 0% basal, 100% maximal reference agonist | P08908 | activation, % at 10 µM | AID 567;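 active = activation above the screen-wide mean activation plus 3 SD, cut at about 19% in these data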;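 also: 0% = DMSO wells and 100% = 5-CT at EC100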
Target sequence (P08908 whole entry, looked up): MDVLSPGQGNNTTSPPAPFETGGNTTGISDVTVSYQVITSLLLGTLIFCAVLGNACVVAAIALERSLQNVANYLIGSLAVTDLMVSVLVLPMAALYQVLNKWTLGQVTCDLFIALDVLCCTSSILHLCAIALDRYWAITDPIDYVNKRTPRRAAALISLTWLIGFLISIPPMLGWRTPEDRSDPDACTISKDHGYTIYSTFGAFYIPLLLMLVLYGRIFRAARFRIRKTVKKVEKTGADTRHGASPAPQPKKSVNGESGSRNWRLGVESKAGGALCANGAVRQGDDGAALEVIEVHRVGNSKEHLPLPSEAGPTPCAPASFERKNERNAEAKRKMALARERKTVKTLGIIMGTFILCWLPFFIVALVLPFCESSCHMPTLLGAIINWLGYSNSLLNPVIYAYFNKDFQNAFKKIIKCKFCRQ
5HT1a antag – antagonists of human 5-HT1a serotonin receptor | CHO 5-HT1a Ga15 NFAT-bla reporter, antagonist mode | inhibition, % at 10 µM | hit rate 0.68% among 62,000 | AID 612;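 active = inhibition above the mean of all tested compounds plus 3 SD, cut at about 43% in these data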;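 also: receptor stimulated by 5-CT agonist at 100 nM near EC80; beta-lactamase reporter measured by ratiometric fluorescence of a cleavable substrate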
S1P1 ag pot – agonists and agonism potentiators of human S1P1 receptor; activation, % at 9.5 µM; S1P1 CRE-bla cells, forskolin, beta-lactamase FRET, potentiator mode; S1P1 agonist co-added at EC20, 2 nM; 100% = saturating reference agonist, 0% = basal; hit rate 0.57% among 56,000; P21453;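 active = activation above a cutoff set at the mean activation of all tested compounds plus 3 SD, cut at about 54% in these data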;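 also: forskolin at 4 µM as EC80 and the EC20 agonist is SEW2871; 100% = SEW2871 at its EC100 plus forskolin at EC80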
S1P3 ag – S1P3 (human) receptor agonism; Q99500; S1P3 NFAT-BLA reporter cells, FRET ratio; relative to 1 µM S1P, basal subtracted; activation, % at 4.5 µM; hit rate 0.1% among 60,000; AID 373;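 active = activation above the screen-wide mean plus 3 SD, cut at about 4.5% in these data, passing the limit was not always enough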
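Assay system: CHO cells stably expressing human S1P3, Gα16 and NFAT-β-lactamase reporter. Timing: overnight plating, 4 h compound 37 °C, 2 h substrate RT. Signal: β-lactamase FRET emission ratio 460/535 nm. Measure: percent activation versus median 1 µM S1P response, basal-subtracted, per plate. Repeats: primary screen single test, confirmation screen in triplicate.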
HTR1E antagonist – 5-HT1E (human) receptor antagonism; inhibition, % at 6 µM; P28566; hit rate 0.99% among 65,000; CHO 5-HT1E Ga15 NFAT-bla reporter, FRET, antagonist;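 active = inhibition above a set limit, the mean inhibition across every tested compound plus 3 SD, cut at about 29% in these data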;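 also: signal is the 460 over 535 nm emission ratio of beta-lactamase substrate; 0% = agonist plus DMSO wells and 100% = wells without agonist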
Starred values were filed as active, the others as inactive; . = no result shown. Only some compounds are listed: those with a hit (about 3% of all), similar ones and a draw of the others.

SMILES | 5HT1E ag | 5HT1a ag | 5HT1a antag | S1P1 ag pot | S1P3 ag | HTR1E antagonist
CCOc1ccc2[nH]c(=O)c(CN(Cc3cccs3)Cc3nnnn3C(C)(C)CC)cc2c1 | 9.5* | 7 | 32 | 9 | 0 | 17
Fc1ccccc1/C=N/n1cnnc1 | 0 | 2 | . | 2 | -2 | -8
COC(=O)c1sc2ccccc2c1C(=O)OC | 11* | -3 | 2 | 0 | 0 | 2
Cc1cc(C)n(-c2nncn2/N=C/c2ccccc2F)n1 | -2 | -2 | 55* | 7 | -1 | 12
O=C(Nc1ccc(N2CCOCC2)cc1)c1cnsn1 | -1 | -2 | -14 | 13 | -2 | 1
COc1ccccc1-c1nnc(Nc2nc3c(OC)cccc3s2)o1 | 1 | -5 | 51* | -28 | -1 | 53*
CCC(c1nnnn1Cc1ccc2c(c1)OCO2)N1CCN(c2ccccc2)CC1 (centres undefined) | -2 | 0 | 39 | 8 | 0 | 14
COCCn1c(N)c(C(=O)NCc2cccs2)c2nc3ccccc3nc21 | 2 | 11 | -23 | -45 | 3 | 13
Cc1cc(C(=O)CSc2nc(N)cc(N)n2)c(C)n1CCc1ccc(F)cc1 | 0 | 3 | -10 | 31 | 0 | 4
CC1=C(C(=O)OCc2ccc3c(c2)OCO3)C(c2ccccc2)NC(=O)N1 (centres undefined) | 0 | 2 | 18 | 88* | -1 | 16
CN(C)CC(C(=O)c1ccccc1)c1ccccc1 (centres undefined) | 0 | -5 | 76* | 82 | -1 | 74*
COc1cccc(C(=O)Nc2cc(C)c3c(=O)oc4ccccc4c3n2)c1 | -1 | 25* | -12 | -5 | -1 | 2
Cc1ccc(S(=O)(=O)c2nc(-c3ccccc3)oc2NCc2cccnc2)cc1 | 48* | -4 | -1 | -42 | 0 | -2
Cc1ccc(CCNC(=O)CN2C(=O)COc3ccccc32)cc1 | 0 | -2 | 0 | 6 | 0 | -5
COc1cccc(CNc2nc3ccccc3n2CCN2CCCCC2)c1OC | 1 | -2 | 43* | -9 | -2 | 4
CN1C(=O)CC(N2CCN(CCN=CC3=C(O)CC(C)(C)CC3=O)CC2)C1=O (centres undefined) | 0 | -1 | 55* | -12 | -1 | -4
CCc1ccccc1OCCCCN1CCCC1 | 12* | -1 | 6 | . | -1 | -9
CCOC(=O)c1c(-c2ccc(C)o2)csc1NC(=O)CSc1nnnn1-c1ccccc1 | 1 | 0 | 18 | -25 | -1 | -14
Cc1ccccc1S(=O)(=O)Cc1ccc(C(=O)N2CC(C)CC(C)C2)o1 (centres undefined) | 1 | -1 | -1 | -4 | 0 | -2
Cc1ccc(NC(=O)CC2Oc3ccccc3NC2=O)c(C)c1 (centres undefined) | 0 | -3 | 3 | -22 | -1 | -15
COc1ccc(NC(=O)CSc2nnc(CNc3ccc(F)cc3)o2)c(OC)c1 | 0 | -2 | 2 | -4 | 1 | -4
c1ccc(CCn2nnnc2C(c2cccnc2)N2CCN(c3ccccc3)CC2)cc1 (centres undefined) | 9.9* | -1 | 9 | -1 | -1 | 1
CCOC(=O)C1CCN(C(=O)c2cc3c(-c4ccc(OC)c(OC)c4)nn(C)c3s2)CC1 | 0 | -1 | 4 | -56 | 0 | 36*
CCOC(=O)C(NC(=O)CC)(Nc1cc(C)on1)C(F)(F)F (centres undefined) | 1 | -3 | 10 | -9 | 0 | -3
CCCc1cc(=O)[nH]c(SCC(=O)N2CCN(c3ccc(F)cc3)CC2)n1 | 4 | 0 | -2 | 11 | -1 | -3
SMILES | 5HT1E ag | 5HT1a ag | 5HT1a antag | S1P1 ag pot | S1P3 ag | HTR1E antagonist
COc1ccc(OC)c(Nc2cc(-c3ccccc3)nc(N)n2)c1 | -1 | -4 | 63* | -38 | -2 | 70*
O=C(c1ccco1)N1CCN(CC(O)COc2ccc3oc4ccccc4c3c2)CC1 (centres undefined) | 0 | 29* | 0 | 8 | 0 | -14
O=C(COC(=O)CCC1CCCC1)Nc1ccc(Cl)cn1 | 59* | -6 | -11 | 9 | -1 | 1
NC(=O)c1cc2ccc(O)cc2oc1=Nc1ccccc1 | 50* | 99* | -322 | -277 | 6 | -48
COC(=O)CSc1nnc(-c2ccc(S(=O)(=O)NCc3cccs3)cc2)o1 | 0 | -2 | -3 | -11 | 0 | -1
C=CCNC(=O)c1ccc2c(c1)nnn2C | 0 | 0 | 3 | . | . | -5
CCOC(=O)C(C(C)=O)c1c(Br)c(O)c(O)c2c(C(=O)c3ccc(C)cc3)coc12 (centres undefined) | 0 | -2 | 45* | 48 | -1 | 17
C=C1[C@@H](C)C2[C@H](Cc3ccccc3)NC(=O)[C@]23OC(=O)CC[C@H](O)CCC[C@H](C)C/C=C/[C@H]3[C@@H]1O (some centres undefined) | 0 | -2 | . | -3 | 3 | 34*
Cc1cc(-c2nnc3n2CCCCC3)c(C)n1-c1ccccc1 | -1 | 1 | 12 | 8 | 0 | 27
Cc1cccc(-n2ncc3c(NCc4ccccc4)ncnc32)c1 | 0 | 1 | 11 | 18 | 0 | 26
NC(=O)c1cc2ccc(O)cc2oc1=NCc1ccccc1 | 26* | 86* | -207 | -153 | 3 | -22
COc1ccc(N2CC(C)Cn3c2nc2c3c(=O)n(CCc3ccccc3)c(=O)n2C)cc1 (centres undefined) | 12* | 2 | -4 | -4 | -1 | 13
Brc1ccc2ncnc(Nc3ccc(N4CCOCC4)cc3)c2c1 | 2 | 0 | 7 | 61* | -1 | 15
NS(=O)(=O)c1ccc(CCNC(=O)c2cccnc2)cc1 | 0 | -1 | -6 | 10 | -1 | -8
Cc1c(C(=O)O)[nH]c2c1C(=O)CC(c1ccccc1)C2 (centres undefined) | 0 | 0 | -12 | . | . | 5
Cc1ccccc1-c1nc(CN2CCC(C(=O)NCCCN3CCCC3)CC2)c(C)o1 | 17* | -1 | -11 | 4 | 0 | 1
Cc1ccc(C)c(NC(=O)CNS(=O)(=O)c2ccccc2)c1 | -1 | 0 | 3 | . | -2 | -1
COc1ccc(OC)c(S(=O)(=O)N2CCC(C(=O)Nc3ccc(C)c(C)c3)CC2)c1 | 0 | -1 | -12 | 4 | 0 | 2
CCOC(=O)c1nnn(-c2nonc2N)c1CSc1ccccn1 | 0 | -4 | 24 | -24 | -2 | 15
O=C(O)C1C2C=CC(C2)C1C(=O)NCCc1cccc(Cl)c1 (centres undefined) | 12* | 8 | 0 | . | 0 | 8
CC(C)CC1(C)NC(=O)N(CCN2C(=O)c3ccccc3C2=O)C1=O (centres undefined) | 0 | 1 | -4 | -13 | 0 | -6
CCc1ccc2nc(NC3=NCN(CCCN4CCOCC4)CN3)nc(C)c2c1 | 0 | -3 | -6 | 5 | 0 | 3

Screening results deposited in PubChem BioAssay by The Scripps Research Institute Molecular Screening Center.
